Several values for one entry are separate records, joined by “and”; a condition that tells them apart may be missing. Equal values may be shown once. Ends that are not written are not given here. Peptide text beside a SMILES is read from it. * marks the point of attachment. αGalNAc = CC(=O)N[C@@H]1[C@@H](O)[C@@H](O)[C@@H](CO)O[C@@H]1*
Columns and labels:
GalNAc-T4 wild-type [1] = biological target: T1, GalNAc-T4 wild-type (Homo sapiens, UniProt Q8N4A0); test: Transferase assay and kinetics, wild-type GalNAc-T4; format: biochemical; conditions: for Activity relative to glycopeptides 4 and 5 (fold higher): from Figure 1a
Method in brief: (§1)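 Enzyme construct residues 36–578, wild-type or site-directed mutants. Reaction: 75 mM Na cacodylate pH 6.5, 1 mM 2-mercaptoethanol, 10 mM MnCl2, 0.25 mM UDP-[3H]GalNAc, 0.004–1.4 mM (glyco)peptide and 0.02–0.2 μM enzyme, at 37 °C for 10–180 min (≤30% donor used). EDTA quench, Dowex, then Sephadex G10 to separate transfer from hydrolysis. Rates hydrolysis-corrected, 2–5 repeats; Km, Vmax and Ki from Michaelis–Menten ± substrate-inhibition fits.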

[2] = biological target: GalNAc-T4 Catalytic/LFL Mutant (T283S-Q285A-D464A) (Homo sapiens, UniProt Q8N4A0, D464A/Q285A/T283S); test: Transferase assay and kinetics, catalytic/LFL mutant; format: biochemical
Method in brief: as §1

GalNAc-T4 [3] = biological target: T2, GalNAc-T4 (Homo sapiens, UniProt Q8N4A0); test: Surface plasmon resonance binding to GalNAc-T4; conditions: wild-type
Method in brief: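 SPR binding of glycopeptide substrate to wild-type enzyme, run with excess UDP and MnCl2 present; Kd obtained by fitting the binding data.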

[4] = biological target: GalNAc-T4 Catalytic Mutant (T283S-Q285A) (Homo sapiens, UniProt Q8N4A0, Q285A/T283S); test: Transferase assay and kinetics, catalytic mutant; format: biochemical
[5] = biological target: GalNAc-T4 Lectin Flexible Loop (LFL) deletion/mutant (P463DNNP467 to GGG) (Homo sapiens, UniProt Q8N4A0, DEL463-464/N465G/N466G/P467G); test: Transferase assay and kinetics, LFL mutant; format: biochemical; conditions: for UDP-GalNAc Hydrolysis %: LFL deletion/mutant, Sephadex G10 chromatography (Figure S8)
Method in brief: as §1

GalNAc-T4 [6] = biological target: T2, GalNAc-T4; test: STD-NMR epitope mapping with GalNAc-T4; format: binding; conditions: ~877 μM glycopeptide, 13.5 μM GalNAc-T4, 75 μM UDP, 75 μM MnCl2, 298 K
[7] = biological target: GalNAc-T4 Lectin Mutant (D459H) (Homo sapiens, UniProt Q8N4A0, D459H); test: Transferase assay and kinetics, lectin mutant; format: biochemical; conditions: for UDP-GalNAc Hydrolysis %: Sephadex G10 chromatography (Figure S8)
Method in brief: as §1

[8] = biological target: catalytic domain mutant of GalNAc-T4 (T283S-Q285A) (Homo sapiens, UniProt Q8N4A0, Q285A/T283S); test: Surface plasmon resonance binding to GalNAc-T4 catalytic mutant; conditions: T283S/Q285A catalytic mutant (Figure S11)
GalNAc-T4 wild-type [9] = biological target: T1, GalNAc-T4 wild-type; conditions: cited from earlier work
GalNAc-T4 [10] = biological target: T2, GalNAc-T4; conditions: in presence of GalNAc-T4, UDP, MnCl2; cited from earlier work
GalNAc-T4 [11] = biological target: T2, GalNAc-T4; conditions: wild-type GalNAc-T4, excess UDP and MnCl2; saturation not achieved; cited from earlier work
[12] = biological target: GalNAc-T4 (polypeptide GalNAc-transferase 4), wild type, residues 36-578 (human, UniProt Q8N4A0 36-578); test: SPR
[13] = biological target: GalNAc-T4 catalytic mutant (T283S, Q285A), residues 36-578 (human, UniProt Q8N4A0 36-578, T283S | Q285A); test: SPR

CC(=O)N[C@H]1[C@@H](O[C@H](C)[C@H](NC(=O)CNC(=O)[C@H](C)NC(=O)CNC(=O)[C@H](C)NC(=O)CNC(=O)[C@H](C)NC(=O)CNC(=O)[C@@H](NC(=O)[C@H](C)NC(=O)CN)[C@@H](C)O[C@H]2O[C@H](CO)[C@H](O)[C@H](O)[C@H]2NC(C)=O)C(=O)N[C@H](C(=O)N2CCC[C@H]2C(=O)NCC(=O)N2CCC[C@H]2C(=O)NCC(N)=O)[C@@H](C)O)O[C@H](CO)[C@H](O)[C@@H]1O [compound 6] (H-GAT(αGalNAc)GAGAGAGT(αGalNAc)TPGPG-NH2; N-terminus and C-terminus assumed)
Catalytic efficiency (Vmax/Km) relative to peptide 3 (fold higher) (GalNAc-T4 wild-type [1]): ~1.5 fold | Catalytic efficiency (Vmax/Km) relative to peptide 4 (fold higher) (GalNAc-T4 wild-type [1]): ~150 fold | Km relative to peptide 3 (fold lower) (GalNAc-T4 wild-type [1]): ~1.3 fold | Activity relative to glycopeptides 4 and 5 (fold higher) (GalNAc-T4 wild-type [1]): ~10 fold | Km relative to catalytic mutant (fold lower) [2]: ~4 fold | Kd (SPR) relative to Km (fold higher) (GalNAc-T4 [3]): ~2 fold | Catalytic efficiency Vmax/Km as fraction of wt [4]: about 1/2 | Initial Vmax relative to wt transferase (fold higher) [4]: ~2 fold | Km relative to wt (fold higher) [4]: ~4 fold and ~3 fold | Apparent Vmax relative to wt GalNAc-T4 (fold higher) ([5]; LFL mutant): ~2 fold | STD-NMR response, H2 proton of the GalNAc at Thr11 (GalNAc-T4 [6]; catalytic domain bound neighboring GalNAc): 50% | STD-NMR response, H2 proton of the GalNAc at Thr3 (GalNAc-T4 [6]; remote lectin bound GalNAc): 90% | Km increase relative to wt GalNAc-T4 [7]: ~20 fold | Vmax decrease relative to wt GalNAc-T4 [7]: ~5 fold | UDP-GalNAc Hydrolysis % [7]: ~20% | Kd by SPR relative to wt transferase (fold higher) [8]: ~6 fold

AGAGT*TPGPGAGAT*GA [compound 5]
Apparent activity and Vmax as fraction of the values for the catalytic and LFL mutants [2]: 1/4 | Catalytic activity (Vmax) as fraction of wt GalNAc-T4 activity [4]: 1/3 | Km relative to wt (fold higher) [4]: ~2 fold | UDP-GalNAc Hydrolysis % [5]: ~50% | Reduction in catalytic efficiency compared to wt GalNAc-T4 ([5]; LFL mutant): ~50%

AGAGTTPGPGAGAT*GA [compound 2]
UDP-GalNAc Hydrolysis % [5]: ~90% | Glycosylation by GalNAc-T4 (in words) (GalNAc-T4 wild-type [9]): imperceptibly glycosylated

GAGAGAGT*TPGPG [compound 4]
Apparent activity and Vmax as fraction of the values for the catalytic and LFL mutants [2]: 1/4 | Catalytic activity (Vmax) as fraction of wt GalNAc-T4 activity [4]: 1/3 | Km relative to wt (fold higher) [4]: ~2 fold | UDP-GalNAc Hydrolysis % [5]: ~50% | Reduction in catalytic efficiency compared to wt GalNAc-T4 ([5]; LFL mutant): ~50% | Catalytic efficiency relative to wt transferase (fold higher) [7]: ~2 fold | Vmax relative to wt transferase (fold higher) [7]: ~2 fold

GAGAGAGTTPGPG [compound 1]
UDP-GalNAc Hydrolysis % [5]: ~90% | STD-NMR enhancements (in words) (GalNAc-T4 [10]): No significant STD enhancements | Glycosylation by GalNAc-T4 (in words) (GalNAc-T4 wild-type [9]): imperceptibly glycosylated

GAT*GAGAGAGTTPGPG [compound 3]
Catalytic efficiency (Vmax/Km) relative to peptide 4 (fold higher) (GalNAc-T4 wild-type [1]): ~100 fold | Km relative to peptide 4 (fold lower) (GalNAc-T4 wild-type [1]): ~12 fold | Vmax relative to peptide 4 (fold higher) (GalNAc-T4 wild-type [1]): ~8 fold | Activity relative to glycopeptides 4 and 5 (fold higher) (GalNAc-T4 wild-type [1]): ~10 fold | Km relative to wt (fold higher) [2]: ~2 fold | Km relative to wt (fold higher) [4]: ~2 fold | Km increase relative to wt GalNAc-T4 [7]: ~20 fold | UDP-GalNAc Hydrolysis % [7]: ~70% | Kd by SPR (in words) (GalNAc-T4 [11]): in the mM range

GATGAGAGAGTTPGPG (not fully specified (residues 3, 11); printed as GAT*GAGAGAGT*TPGPG) [diglycopeptide 6, GAT*GAGAGAGT*TPGPG]
Kd [12]: 70 ± 15 µM | fold change of Kd against the wt transferase [13]: ~6 fold
